Experimental data pooled from the literature.
Protocols differ between the studies behind these lines.
Target: SRSF protein kinase 3 (SRPK3, Homo sapiens, UniProt Q9UPE1)

For `CCN1CCN(Cc2ccc(C(=O)Nc3ccc(C)c(Oc4ccc5c(c4)CC(=O)N5)c3)cc2C(F)(F)F)CC1`, the remaining binding was 99% (binding, competition with immobilised ligand; 1 µM).
`O=C(NCCCN1CCOCC1)c1ccc(Nc2ncc(Cl)c(-c3ccc(Cl)s3)n2)cc1` has a remaining binding of 100% (binding, competition with immobilised ligand; 1 µM).
For `CC(=O)N1CCC(c2ccc(C(=O)NC3=NCCN3)cc2C(F)(F)F)CC1`, the remaining binding was 100% (cell-free assay, competition with immobilised ligand; 1 µM).
The remaining binding of `C[C@H]1CCN(c2nccc(-c3cnn4ncccc34)n2)C1` is reported as 68% (binding; 1 µM).
`COc1ncc2cc3ccccc3nc2c1C#N` gave a remaining binding of 98% (cell-free assay, competition with immobilised ligand; 5 µM).
`CN(C)c1ncc(F)c(-c2cnn3ncccc23)n1` gave a remaining binding of 100% (binding; 1 µM).
For `CS(=O)(=O)N1CCCC(NC(=O)[C@H](CCC2CCCCC2)NC(=O)c2ccc(CNC(=O)c3cnc4ccccn34)cc2)C1` (stereo partly drawn), the remaining binding was 100% (cell-free assay, competition with immobilised ligand; 0.1 µM).
`Nc1ncc2c(n1)-c1c([nH]c3ccc(C#CC4CC4)cc13)CCCC2` has a remaining binding of 90% (binding, competition with immobilised ligand; 1 µM).
For `Cc1cnn2ncc(-c3ccnc(N(C)C)n3)c2c1`, the remaining binding was 56% (binding; 1 µM).
The remaining binding of `O=C(NCC1CCOCC1)c1n[nH]cc1NC(=O)c1c(F)cccc1F` is reported as 83% (binding, competition with immobilised ligand; 1 µM).
For `CN(C)c1nccc(-c2cnn3ncccc23)n1`, the remaining binding was 92% (binding; 1 µM).
`CCCOc1ccc([C@@H]2[C@@H](C(=O)O)[C@H](c3ccc4c(c3)OCO4)CN2CC(=O)Nc2c(CC)cccc2CC)cc1` gave a remaining binding of 93% (cell-free assay, competition with immobilised ligand; 1 µM).
With `FC(F)(F)Oc1cccc(-c2cnc3ccc(-c4ccncc4)nn23)c1` the remaining binding was 41% (binding, competition with immobilised ligand; 5 µM).
`COc1cnc(Nc2cccc(S(N)(=O)=O)c2)nc1N1CCN(c2ccccc2)CC1` has a remaining binding of 95% (binding, competition with immobilised ligand; 1 µM).
For `CCCCN(CCCC)C(=O)CN1C[C@@H](c2cc(OC)c3c(c2)OCO3)[C@H](C(=O)O)[C@H]1CC(C)(C)CCC`, the remaining binding was 100% (cell-free assay, competition with immobilised ligand; 1 µM).
The remaining binding of `O=C(c1ccc(Nc2ncc(Cl)c(-c3cc4ccccc4s3)n2)cc1)N1CCC(N2CCCC2)CC1` is reported as 100% (binding, competition with immobilised ligand; 1 µM).
For `C[C@@H]1CN(c2ccc3ncc(-c4ccc5[nH]nc(C6CC6)c5c4)n3n2)C[C@H](C)O1`, the remaining binding was 97% (binding, competition with immobilised ligand; 50 nM).
`N#Cc1ccccc1CSc1nnc2c(n1)[nH]c1ccccc12` gave a remaining binding of 75% (binding, competition with immobilised ligand; 10 µM).
The remaining binding of `O=C(Nc1cccnn1)N1CC(C/C=C/c2cncc(Oc3ccc(C(F)(F)F)cn3)n2)C1` is reported as 100% (cell-free assay, competition with immobilised ligand; 1 µM).
The remaining binding of `N[C@H]1CCN(c2nccc(-c3cnn4ncccc34)n2)C1` is reported as 66% (binding; 1 µM).
`COc1ccc2c(O[C@@H]3C[C@H]4C(=O)N[C@]5(C(=O)O)CC5/C=C\CCCCC[C@H](NC(=O)OC5CCCC5)C(=O)N4C3)cc(-c3csc(NC(=O)C(C)C)n3)nc2c1C` (stereo partly drawn) gave a remaining binding of 57% (cell-free assay, competition with immobilised ligand; 1 µM).
For `c1cncc(-c2cccc(Nc3nccc(NC4CCCCC4)n3)c2)c1`, the remaining binding was 55% (binding, competition with immobilised ligand; 10 µM).
The remaining binding of `CCS(=O)(=O)c1cc2cc(C[C@@](O)(CC(C)(C)c3ccc(F)cc3C(N)=O)C(F)(F)F)[nH]c2cn1` is reported as 100% (cell-free assay, competition with immobilised ligand; 1 µM).
`F[C@@H]1CCN(c2nccc(-c3cnn4ncccc34)n2)C1` has a remaining binding of 100% (binding; 1 µM).
